Experimental data published in ChEMBL document CHEMBL1142707, “Bisaryloxime ethers as potent inhibitors of transthyretin amyloid fibril formation” (J Med Chem, 2005).

Columns and labels:
[1] = biological target: Transthyretin (Homo sapiens) (UniProt P02766); test: Percentage of WT-TTR (3.6 uM) amyloid fibril formation at pH 4.4 upon incubation with the compound (7.2 uM); compound is unstable
Outline: (§1)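 WT-TTR (7.2 µM, 0.4 mg/mL) in 10 mM phosphate pH 7.2, 100 mM KCl, 1 mM EDTA was preincubated 30 min at 37 °C with inhibitor added from a 1.44 mM DMSO stock. An equal volume of 200 mM acetate pH 4.2 brought the sample to pH 4.4 (3.6 µM TTR, 7.2 µM compound final). Left 72 h at 37 °C, vortexed, turbidity read at 350 and 400 or 500 nm. Run in duplicate or triplicate.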

[2] = biological target: Transthyretin (Homo sapiens) (UniProt P02766); test: Percentage compound remaining at the conclusion of the acid-mediated fibril formation assay (72 h), assay conditions compound (7.2 uM), WT-TTR (3.6 uM, pH 4.4, 37C)
Outline: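 Compound at 7.2 µM was incubated in the dark with or without 3.6 µM WT-TTR under acid fibril conditions (pH 4.4, 37 °C, 72 h). Analytical RP-HPLC peak area of the compound at the end was compared with the area at the start. Measurement error stated as 4%.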

[3] = biological target: Transthyretin (Homo sapiens) (UniProt P02766); test: Percentage compound remaining at the conclusion of the acid-mediated fibril formation assay (72 h), assay conditions compound (7.2 uM), WT-TTR (3.6 uM, pH 7.2, 37C)
Outline: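 Compound at 7.2 µM was incubated in the dark with 3.6 µM WT-TTR at 37 °C for 72 h, with the buffer held at pH 7.2. Analytical RP-HPLC peak area of the compound at the end was compared with the area at the start.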

[4] = biological target: Transthyretin (Homo sapiens) (UniProt P02766); test: Percentage of WT-TTR (3.6 uM) amyloid fibril formation at pH 4.4 upon incubation with the compound (7.2 uM); outline: as §1
[5] = biological target: Transthyretin (Homo sapiens) (UniProt P02766); test: Binding stoichiometry to TTR in human blood plasma determined by antibody capture/HPLC method; format: cell-free
Outline: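 Human blood plasma spiked to 10.8 µM test compound from a 2.16 mM DMSO stock and incubated 24 h at 37 °C. Plasma was precleared with plain Sepharose for 1 h at 4 °C, then split into three aliquots for anti-TTR antibody-resin capture (20 min, 4 °C) in 10 mM Tris pH 8.0, 140 mM NaCl. Resin washed, eluted with 100 mM triethylamine pH 11.5, eluate analysed by HPLC for compound:TTR stoichiometry.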

| Formation [1] | Activity [2] | Activity [3] | Formation [4] | Binding stoichiometry [5] | SMILES |
| --- | --- | --- | --- | --- | --- |
| Unstable | – | – | – | – | O=C(O)c1ccccc1/C=N/Oc1ccccc1C(=O)O |
| – | 83% | 76% | 3% | 1.38 | O=C(O)c1ccc(/C=N/Oc2ccccc2C(F)(F)F)cc1 |
